Assay results as given in ChEMBL document CHEMBL2440067, “Novel 3-nitro-1H-1,2,4-triazole-based piperazines and 2-amino-1,3-benzothiazoles as antichagasic agents” (Bioorg Med Chem, 2013).

Columns and labels:
[1] = Prodrug conversion assessed as Trypanosoma brucei brucei recombinant his-tagged nitroreductase-mediated NADH oxidization by spectrophotometric analysis; format: ADME; conditions: isolated protein
Leishmania donovani = assay: Antimicrobial activity against Leishmania donovani MHOM-ET-67/L82 amastigotes after 72 hrs by Alamar blue assay; format: functional, organism-based; conditions: MHOM-ET-67/L82, 72 h
Summary of the method: (§1)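 96-well plate growth-inhibition format. Targets were T. b. rhodesiense bloodstream trypomastigotes, T. cruzi Tulahuen C4 amastigotes inside L6 rat skeletal myoblasts, axenically cultured L. donovani MHOM-ET-67/L82 amastigotes, and L6 cells alone for cytotoxicity.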

[2] = Selectivity index, ratio of IC50 for rat L6 cells to IC50 for Leishmania donovani MHOM-ET-67/L82 amastigotes; format: toxicity, cell-based; conditions: read-out: Ratio IC50
Summary of the method: (§2)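 SI is the L6 myoblast IC50 divided by the IC50 against the parasite named. IC50s come from 96-well dose-response curves, each the mean of two independent assays.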

L6 = assay: Cytotoxicity against rat L6 cells after 72 hrs by Alamar blue assay; format: cell-based; conditions: L6, 72 h; summary of the method: as §1
[3] = tested on: Trypanosoma brucei rhodesiense; assay: Antimicrobial activity against blood stream form of Trypanosoma brucei rhodesiense STIB 900 after 72 hrs by Alamar blue assay; format: functional, organism-based; conditions: STIB 900, 72 h; summary of the method: as §1
Trypanosoma cruzi [4] = assay: Ratio of banznidazole IC50 to compound IC50 for Trypanosoma cruzi Tulahuen C4 amastigotes; format: functional
[5] = Selectivity index, ratio of IC50 for rat L6 cells to IC50 for Trypanosoma cruzi Tulahuen C4 amastigotes; format: toxicity, cell-based; conditions: read-out: Ratio IC50; summary of the method: as §2
[6] = Selectivity index, ratio of IC50 for rat L6 cells to IC50 for blood stream form of Trypanosoma brucei rhodesiense STIB 900; format: toxicity, cell-based; conditions: read-out: Ratio IC50; summary of the method: as §2
Trypanosoma cruzi [7] = assay: Antimicrobial activity against Trypanosoma cruzi Tulahuen C4 amastigotes infected in rat L6 cells after 96 hrs by beta-galactosidase reporter gene assay; format: functional, organism-based; conditions: Tulahuen C4, L6, 96 h; summary of the method: as §1

Row | Compound | Drug metabolism [1] | IC50 [3] | IC50 (Trypanosoma cruzi [7]) | IC50 (Leishmania donovani) | selectivity ratio [2] | IC50 (L6) | Ratio IC50 (Trypanosoma cruzi [4]) | selectivity ratio [5] | selectivity ratio [6]
1 | Cc1ccc(N2CCN(CCCn3cnc([N+](=O)[O-])n3)CC2)cc1.Cl.Cl |  | 23.9 µM | 419 nM | 173 µM | < 1 | 121 µM | 3.7 | 289 | 5.1
2 | O=C(Cn1ccnc1[N+](=O)[O-])NCc1ccccc1 [BENZNIDAZOLE] | 218 nmol/min/mg |  |  |  |  |  |  |  | 
3 | O=[N+]([O-])c1nccn1CCCNc1nc2ccc(Cl)cc2s1 |  | 7.61 µM | 3230 nM | 4.27 µM | 11.6 | 49.5 µM | 0.6 | 15.3 | 6.5
4 | O=[N+]([O-])c1ncn(CCCN2CCN(c3ccncc3)CC2)n1 |  | 1.34 µM | 8800 nM | > 315 µM | < 1 | 154 µM | 0.2 | 17.5 | 115
5 | COc1ccc(N2CCN(CCCn3ccnc3[N+](=O)[O-])CC2)cc1.Cl.Cl |  | 62.4 µM | 34400 nM | 186 µM | < 1 | 137 µM | 0.1 | 4 | 2.2
6 | Cl.Cl.Cl.Cl.O=[N+]([O-])c1nccn1CCCN1CCN(Cc2ccc(Cl)c(Cl)c2)CC1 |  | 10.7 µM | 9400 nM | 150 µM | < 1 | 79.2 µM | 0.2 | 8.4 | 7.4
7 | Cl.Cl.Cl.Cl.O=[N+]([O-])c1ncn(CCCN2CCN(c3ccc(Cl)c(Cl)c3)CC2)n1 |  | 0.231 µM | 48 nM | 11.3 µM | 3.7 | 41.7 µM | 32.7 | 868 | 180
8 | O=[N+]([O-])c1ncn(CCCNc2nc3ccc(Cl)cc3s2)n1 |  | 0.204 µM | 59 nM | 4.49 µM | 22.7 | 102 µM | 26.6 | 1720 | 500
9 | Cl.Cl.N#Cc1ccccc1N1CCN(CCCn2cnc([N+](=O)[O-])n2)CC1 |  | 10.5 µM | 828 nM | 180 µM | < 1 | 113 µM | 2.5 | 137 | 10.8
10 | O=[N+]([O-])c1ncn(CCCCNc2nc3ccc(Cl)cc3s2)n1 |  | 0.355 µM | 142 nM | 4.1 µM | 10.9 | 44.5 µM | 14.4 | 314 | 126

Further lines, with some results ahead:

Row | Drug metabolism [1] | IC50 [3] | IC50 (Trypanosoma cruzi [7]) | Compound | IC50 (Leishmania donovani) | selectivity ratio [2] | IC50 (L6) | Ratio IC50 (Trypanosoma cruzi [4]) | selectivity ratio [5] | selectivity ratio [6]
11 | 74 nmol/min/mg |  |  | CC1CS(=O)(=O)CCN1/N=C/c1ccc([N+](=O)[O-])o1 (centres undefined) [NIFURTIMOX] |  |  |  |  |  | 
12 |  | 3.87 µM | 1750 nM | O=[N+]([O-])c1nccn1CCCCNc1nc2ccc(Cl)cc2s1 | 7.3 µM | 5.5 | 43 µM | 1.2 | 24.6 | 11.1
13 |  | 49.6 µM | 1680 nM | Cl.Cl.O=[N+]([O-])c1ncn(CCCN2CCN(c3ncccn3)CC2)n1 | > 100 µM | 1 | > 100 µM | 0.9 | 152 | 5.2
14 |  | 52.5 µM | 4880 nM | O=[N+]([O-])c1nccn1CCCNc1nc2ccccc2s1 | 11.4 µM | 15.4 | 176 µM | 0.4 | 36.1 | 3.4
15 |  | 15.6 µM | 4700 nM | Cl.O=C(C1CC1)N1CCN(CCCn2cnc([N+](=O)[O-])n2)CC1 | > 290 µM | < 1 | 203 µM | 0.3 | 43.1 | 13
16 | 364 nmol/min/mg |  |  | Cl.Cl.O=[N+]([O-])c1ncn(CCCCN2CCN(Cc3ccc(C(F)(F)F)cc3)CC2)n1 |  |  |  | 3.8 |  | 
17 | 420 nmol/min/mg |  |  | Cl.Cl.O=[N+]([O-])c1ncn(CCCN2CCN(Cc3ccc(C(F)(F)F)cc3)CC2)n1 |  |  |  | 4.6 |  | 
18 | 788 nmol/min/mg |  |  | Cl.Cl.O=[N+]([O-])c1ncn(CCCN2CCN(c3ccc(C(F)(F)F)cc3)CC2)n1 |  |  |  | 39.2 |  | 
19 |  | 35.6 µM | 848 nM | Cl.Cl.O=[N+]([O-])c1ncn(CCCN2CCN(c3ccccn3)CC2)n1 | > 315 µM | < 1 | 153 µM | 1.9 | 180 | 4.3
20 |  | 0.78 µM | 286 nM | Cl.Cl.Cl.Cl.O=[N+]([O-])c1ncn(CCCN2CCN(Cc3ccc(Cl)c(Cl)c3)CC2)n1 | 23.9 µM | 1.4 | 33.5 µM | 7.1 | 117 | 42.9
21 |  | 0.954 µM | 566 nM | O=[N+]([O-])c1ncn(CCCNc2nc3ccccc3s2)n1 | 20 µM | 8.1 | 162 µM | 3.6 | 287 | 170
22 |  | 35.6 µM | 556 nM | COc1ccc(N2CCN(CCCn3cnc([N+](=O)[O-])n3)CC2)cc1.Cl.Cl | > 239 µM | < 1 | 125 µM | 2.8 | 224 | 3.5
